For 23 molecules, Phosphorylating activity and IC50 results are on record in ChEMBL document CHEMBL1131043, “Nucleosides and nucleotides. 175. Structural requirements of the sugar moiety for the antitumor activities of new nucleoside antimetabolites, 1-(3-C-ethynyl-beta-D-ribo-pentofuranosyl)cytosine and -uracil1” (J Med Chem, 1998).

Assay [1] has as its system Sarcoma-180. The assay can be described thus: Phosphorylation by uridine/cytidine kinase(UCK) from mouse sarcoma -180 ascites cells was measured. It counts as functional. The gist of the method:
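UCK partially purified from mouse Sarcoma-180 ascites cells (ammonium sulfate 30–50%, Sephacryl S-200, hydroxyapatite, DEAE-Sepharose). Reaction: 50 mM Tris-HCl pH 8.0, 10 mM ATP, 10 mM NaF, 5 mM MgCl2, 1 mg/mL BSA, 0.6 mM nucleoside, 37 °C, 15 min (Cyd, Urd) or 60 min (others), stopped by boiling. Tritiated nucleosides: 5'-monophosphate on PEI-cellulose TLC counted; unlabeled: substrate consumption by C18 HPLC at 270 nm. Duplicate means.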

For assay [2], the system named is Sarcoma-180. Kind of assay: Cytotoxicity against sarcoma -180 cells was measured by […]. The following applies: Mus musculus. It counts as functional, cell-based. The gist of the method:
(§1)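 Cells seeded at 2 × 10³/well, cultured with or without test nucleoside for 72 h, then 4 h further with MTT. Formazan dissolved in DMSO, OD read at 540 nm. % inhibition = [1 − OD sample/OD control] × 100; IC50 taken as concentration giving 50% growth inhibition. S-180 cytotoxicity run by the same method.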

In assay [3] the test system is KB. The assay can be described thus: Concentration required to inhibit 50% of human epidermoid KB cell growth was measured(in vitro) using MTT assay. The assay is classed as functional, cell-based. The essentials: as §1
A further assay deals with L1210. The assay can be described thus: Concentration required to inhibit 50% of murine leukemia L1210 cell growth was measured(in vitro) using MTT assay. It counts as functional, cell-based, Mus musculus. The essentials:
as §1
Background: Formazan colour is commonly taken as a measure of viable cells.

The test system of assay [4] is KB. The assay can be described thus: The concentration required to inhibit 50% of human epidermoid KB cell growth was measured(in vitro) using MTT assay. The assay is classed as functional, cell-based. The gist of the method: as §1

By IC50 is commonly meant the concentration that inhibits the measured activity by half. Molecule `C=C[C@@]1(O)[C@@H](CO)O[C@@H](n2ccc(=O)[nH]c2=O)[C@@H]1O` gave a Phosphorylating activity in the assay with Sarcoma-180 [1] of 9.3 pmol/min/assay. Further, the IC50 in the assay with Sarcoma-180 [2] is > 30 µM; with KB [3] (Homo sapiens, KB), 51.8 µM; in the assay with L1210 (Mus musculus, L1210), 148 µM.

With `CC#C[C@@]1(O)[C@@H](CO)O[C@@H](n2ccc(N)nc2=O)[C@@H]1O`, the Phosphorylating activity with Sarcoma-180 [1] is 160 pmol/min/assay. In addition, the IC50 in the assay with Sarcoma-180 [2] worked out at 13.9 µM; with KB [3] (Homo sapiens, KB), 14.6 µM; in the assay with L1210 (Mus musculus, L1210), 24.5 µM.

In the case of `CCC[C@@]1(O)[C@@H](CO)O[C@@H](n2ccc(=O)[nH]c2=O)[C@@H]1O`, the IC50 in the assay with KB [3] (Homo sapiens, KB) was > 350 µM; in the assay with L1210 (Mus musculus, L1210), > 350 µM.

`CCC#C[C@@]1(O)[C@@H](CO)O[C@@H](n2ccc(=O)[nH]c2=O)[C@@H]1O`: the concentration for half-maximal inhibition (IC50) in the assay with KB [3] (Homo sapiens, KB) was determined as 226 µM; in the assay on L1210 (Mus musculus, L1210), 338 µM.

On to `CCC#C[C@@]1(O)[C@@H](CO)O[C@@H](n2ccc(N)nc2=O)[C@@H]1O`, for which the Phosphorylating activity in the assay with Sarcoma-180 [1] stood at 0 pmol/min/assay. Moreover, the IC50 in the assay with Sarcoma-180 [2] is > 30 µM; in the assay with KB [3] (Homo sapiens, KB), 108 µM; with L1210 (Mus musculus, L1210), 129 µM.

With `C#C[C@@H]1[C@@H](O)[C@H](n2ccc(N)nc2=O)O[C@@H]1CO`, in the assay with Sarcoma-180 [1], the Phosphorylating activity was determined as 6.9 pmol/min/assay. Also, the IC50 was > 30 µM in the assay with Sarcoma-180 [2]; > 350 µM with KB [3] (Homo sapiens, KB); > 350 µM with L1210 (Mus musculus, L1210).

As to `C#C[C@]1(O)[C@@H](CO)O[C@@H](n2ccc(=O)[nH]c2=O)[C@@H]1O`, the Phosphorylating activity in the assay on Sarcoma-180 [1] amounted to 141 pmol/min/assay. Also, the IC50 in the assay with Sarcoma-180 [2] was 0.013 µM; in the assay on KB [3] (kb), > 350 µM; in the assay on L1210 (l1210), > 350 µM.

Turning to `C#C[C@]1(O)[C@@H](CO)O[C@@H](n2ccc(N)nc2=O)[C@@H]1O`, the concentration for half-maximal inhibition (IC50) in the assay with KB [3] (kb) and in the assay with L1210 (l1210) was > 350 µM in each case.

For `O=c1ccn([C@@H]2O[C@H](CO)[C@](O)(C3CC3)[C@H]2O)c(=O)[nH]1`, the IC50 was > 350 µM in the assay with KB [3] (Homo sapiens, KB) and > 350 µM in the assay on L1210 (Mus musculus, L1210).

As for `C#CC[C@@]1(O)[C@@H](CO)O[C@@H](n2ccc(=O)[nH]c2=O)[C@@H]1O`, the IC50 in the assay with KB [4] is > 350 µM; with L1210 (Mus musculus, L1210) it was > 350 µM.

With `C#C[C@H]1[C@@H](O)[C@H](n2ccc(=O)[nH]c2=O)O[C@@H]1CO`, the IC50 with KB [3] (Homo sapiens, KB) was > 350 µM; with L1210 (Mus musculus, L1210), > 350 µM.

Consider `C#C[C@@H]1[C@@H](O)[C@H](n2ccc(=O)[nH]c2=O)O[C@@H]1CO`, for which the IC50 was > 350 µM with KB [3] (Homo sapiens, KB) and > 350 µM in the assay with L1210 (Mus musculus, L1210).

Consider `C#CC[C@]1(O)[C@@H](CO)O[C@@H](n2ccc(N)nc2=O)[C@@H]1O`, for which the IC50 is > 350 µM in the assay on KB [3] (Homo sapiens, KB) and > 350 µM in the assay on L1210 (Mus musculus, L1210).

As to `CC#C[C@@]1(O)[C@@H](CO)O[C@@H](n2ccc(=O)[nH]c2=O)[C@@H]1O`, the IC50 is 70.8 µM in the assay with KB [3] (Homo sapiens, KB) and 354 µM in the assay on L1210 (Mus musculus, L1210).

Molecule `C=C[C@@]1(O)[C@@H](CO)O[C@@H](n2ccc(N)nc2=O)[C@@H]1O` came in with a Phosphorylating activity with Sarcoma-180 [1] of 0 pmol/min/assay. Also, the IC50 is > 30 µM with Sarcoma-180 [2]; 74.3 µM in the assay on KB [3] (Homo sapiens, KB); 60.8 µM with L1210 (Mus musculus, L1210).

Consider `C#C[C@]1(O)[C@H](O)[C@@H](CO)O[C@H]1n1ccc(N)nc1=O`, for which the IC50 is > 350 µM with KB [3] (Homo sapiens, KB) and > 350 µM in the assay with L1210 (Mus musculus, L1210).

In the assay on Sarcoma-180 [1], `CC[C@@]1(O)[C@@H](CO)O[C@@H](n2ccc(N)nc2=O)[C@@H]1O` gave a Phosphorylating activity of 0 pmol/min/assay. The IC50 in the assay with Sarcoma-180 [2] was > 30 µM; in the assay on KB [3] (Homo sapiens, KB), 258 µM; in the assay with L1210 (Mus musculus, L1210), 269 µM.

Take `C#CC[C@@]1(O)[C@@H](CO)O[C@@H](n2ccc(N)nc2=O)[C@@H]1O`: the IC50 is > 350 µM in the assay with KB [3] (Homo sapiens, KB) and > 350 µM in the assay on L1210 (Mus musculus, L1210).

As to `C#CC[C@]1(O)[C@@H](CO)O[C@@H](n2ccc(=O)[nH]c2=O)[C@@H]1O`, the IC50 is > 350 µM with KB [3] (Homo sapiens, KB) and > 350 µM with L1210 (Mus musculus, L1210).

As to `Nc1ccn([C@@H]2O[C@H](CO)[C@](O)(C3CC3)[C@H]2O)c(=O)n1`, the IC50 in the assay on KB [3] (Homo sapiens, KB) is > 350 µM; in the assay with L1210 (Mus musculus, L1210) it was > 350 µM.

Consider `C#C[C@@]1(O)[C@H](O)[C@@H](CO)O[C@H]1n1ccc(N)nc1=O` [2'-ETHYNYL-D-CYTIDINE], for which the IC50 is > 350 µM in the assay on KB [3] (Homo sapiens, KB) and > 350 µM in the assay on L1210 (Mus musculus, L1210).

Consider `Nc1ccn([C@@H]2O[C@H](CO)[C@@H](O)[C@H]2O)c(=O)n1` [CYTIDINE], for which the Phosphorylating activity in the assay with Sarcoma-180 [1] came to 812 pmol/min/assay.

For `O=c1ccn([C@@H]2O[C@H](CO)[C@@H](O)[C@H]2O)c(=O)[nH]1` [URIDINE], in the assay on Sarcoma-180 [1], the Phosphorylating activity is 755 pmol/min/assay.
